Assay results taken from ChEMBL document CHEMBL1781959, “Synthesis and in vitro antitumor activity of substituted quinazoline and quinoxaline derivatives: search for anticancer agent” (Eur J Med Chem, 2011).

Legend:
Assay type in all cases: functional
SF-295 = assay: Anticancer activity against human SF295 cells assessed as cell growth promotion at 10^-5 M after 48 hrs by SRB assay relative to control
A498 = assay: Anticancer activity against human A498 cells assessed as cell growth promotion at 10^-5 M after 48 hrs by SRB assay relative to control
UACC-62 = assay: Anticancer activity against human UACC62 cells assessed as cell growth promotion at 10^-5 M after 48 hrs by SRB assay relative to control
A549 = assay: Anticancer activity against human A549 cells assessed as cell growth promotion at 10^-5 M after 48 hrs by SRB assay relative to control
DU-145 = assay: Anticancer activity against human DU145 cells assessed as cell growth promotion at 10^-5 M after 48 hrs by SRB assay relative to control
NCI-H460 = assay: Anticancer activity against human NCI-H460 cells assessed as cell growth promotion at 10^-5 M after 48 hrs by SRB assay relative to control
LOX IMVI = assay: Anticancer activity against human LOXIMVI cells assessed as cell growth promotion at 10^-5 M after 48 hrs by SRB assay relative to control
EKVX = assay: Anticancer activity against human EKVX cells assessed as cell growth promotion at 10^-5 M after 48 hrs by SRB assay relative to control
HL-60(TB) = assay: Anticancer activity against human HL-60(TB) cells assessed as cell growth promotion at 10^-5 M after 48 hrs by SRB assay relative to control
How it was run: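 NCI-60 single-dose screen: compound at 10^-5 M, 48 h at 37 °C, 5% CO2; cells grown in RPMI 1640 with 5% FBS and 2 mM L-glutamine, pre-incubated 24 h before dosing. Adherent cells fixed with cold TCA; endpoint is sulforhodamine B protein staining. Percent growth of treated cells is reported relative to untreated control.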

NCI/ADR-RES = assay: Anticancer activity against human NCI/ADR-RES cells assessed as cell growth promotion at 10^-5 M after 48 hrs by SRB assay relative to control
MDA-MB-468 = assay: Anticancer activity against human MDA-MB-468 cells assessed as cell growth promotion at 10^-5 M after 48 hrs by SRB assay relative to control
SK-MEL-28 = assay: Anticancer activity against human SK-MEL-28 cells assessed as cell growth promotion at 10^-5 M after 48 hrs by SRB assay relative to control
OVCAR-8 = assay: Anticancer activity against human OVCAR8 cells assessed as cell growth promotion at 10^-5 M after 48 hrs by SRB assay relative to control
SW-620 = assay: Anticancer activity against human SW620 cells assessed as cell growth promotion at 10^-5 M after 48 hrs by SRB assay relative to control
COLO 205 = assay: Anticancer activity against human COLO205 cells assessed as cell growth promotion at 10^-5 M after 48 hrs by SRB assay relative to control
HOP-62 = assay: Anticancer activity against human HOP62 cells assessed as cell growth promotion at 10^-5 M after 48 hrs by SRB assay relative to control
OVCAR-3 = assay: Anticancer activity against human OVCAR3 cells assessed as cell growth promotion at 10^-5 M after 48 hrs by SRB assay relative to control
KM12 = assay: Anticancer activity against human KM12 cells assessed as cell growth promotion at 10^-5 M after 48 hrs by SRB assay relative to control
MOLT-4 = assay: Anticancer activity against human MOLT4 cells assessed as cell growth promotion at 10^-5 M after 48 hrs by SRB assay relative to control
SF-268 = assay: Anticancer activity against human SF268 cells assessed as cell growth promotion at 10^-5 M after 48 hrs by SRB assay relative to control
PC-3 = assay: Anticancer activity against human PC3 cells assessed as cell growth promotion at 10^-5 M after 48 hrs by SRB assay relative to control
SK-OV-3 = assay: Anticancer activity against human SKOV3 cells assessed as cell growth promotion at 10^-5 M after 48 hrs by SRB assay relative to control
SK-MEL-5 = assay: Anticancer activity against human SK-MEL-5 cells assessed as cell growth promotion at 10^-5 M after 48 hrs by SRB assay relative to control
NCI-H322M = assay: Anticancer activity against human NCI-H322M cells assessed as cell growth promotion at 10^-5 M after 48 hrs by SRB assay relative to control
MCF7 = assay: Anticancer activity against human MCF7 cells assessed as cell growth promotion at 10^-5 M after 48 hrs by SRB assay relative to control
HCT-116 = assay: Anticancer activity against human HCT116 cells assessed as cell growth promotion at 10^-5 M after 48 hrs by SRB assay relative to control
OVCAR-5 = assay: Anticancer activity against human OVCAR5 cells assessed as cell growth promotion at 10^-5 M after 48 hrs by SRB assay relative to control
786-0 = assay: Anticancer activity against human 786-0 cells assessed as cell growth promotion at 10^-5 M after 48 hrs by SRB assay relative to control
Malme-3M = assay: Anticancer activity against human MALME-3M cells assessed as cell growth promotion at 10^-5 M after 48 hrs by SRB assay relative to control
TK-10 = assay: Anticancer activity against human TK10 cells assessed as cell growth promotion at 10^-5 M after 48 hrs by SRB assay relative to control
MDA-MB-231 = assay: Anticancer activity against human MDA-MB-231 cells assessed as cell growth promotion at 10^-5 M after 48 hrs by SRB assay relative to control
HCC 2998 = assay: Anticancer activity against human HCC2998 cells assessed as cell growth promotion at 10^-5 M after 48 hrs by SRB assay relative to control
IGROV-1 = assay: Anticancer activity against human IGROV1 cells assessed as cell growth promotion at 10^-5 M after 48 hrs by SRB assay relative to control
T47D = assay: Anticancer activity against human T47D cells assessed as cell growth promotion at 10^-5 M after 48 hrs by SRB assay relative to control
NCI-H23 = assay: Anticancer activity against human NCI-H23 cells assessed as cell growth promotion at 10^-5 M after 48 hrs by SRB assay relative to control
SF-539 = assay: Anticancer activity against human SF539 cells assessed as cell growth promotion at 10^-5 M after 48 hrs by SRB assay relative to control
K562 = assay: Anticancer activity against human K562 cells assessed as cell growth promotion at 10^-5 M after 48 hrs by SRB assay relative to control
[1] = Anticancer activity against human Hs 578T cells assessed as cell growth promotion at 10^-5 M after 48 hrs by SRB assay relative to control

| Structure (SMILES) | Activity (SF-295) [%] | Activity (UACC-62) [%] | Activity (A549) [%] | Activity (DU-145) [%] | Activity (NCI-H460) [%] | Activity (LOX IMVI) [%] | Activity (EKVX) [%] | Activity (HL-60(TB)) [%] | Activity (NCI/ADR-RES) [%] | Activity (MDA-MB-468) [%] | Activity (SK-MEL-28) [%] | Activity (OVCAR-8) [%] | Activity (SW-620) [%] | Activity (COLO 205) [%] | Activity (HOP-62) [%] | Activity (OVCAR-3) [%] | Activity (KM12) [%] | Activity (MOLT-4) [%] | Activity (SF-268) [%] | Activity (PC-3) [%] | also measured |
| --- | --- | --- | --- | --- | --- | --- | --- | --- | --- | --- | --- | --- | --- | --- | --- | --- | --- | --- | --- | --- | --- |
| O=c1c2ccccc2nc(-c2ccco2)n1O | 117.66 | 92.42 | 113.82 | 122.21 | 108.52 | 107.97 | 109.13 | 95.84 | 112.3 | 115.34 | 109.58 | 110.28 | 107.69 | 107.29 | 112.74 | 114.53 | 110.22 | 101.31 | 106.3 | 91.05 | Activity (A498): 97.65%; Activity (SK-OV-3): 106.84%; Activity (SK-MEL-5): 111.56%; Activity (NCI-H322M): 97.18%; Activity (MCF7): 103.51%; Activity (HCT-116): 105.94%; Activity (OVCAR-5): 100.49%; Activity (786-0): 104.23%; Activity (Malme-3M): 122.97%; Activity (TK-10): 98.03%; Activity (MDA-MB-231): 93.48%; Activity (HCC 2998): 119.5%; Activity (IGROV-1): 103.91%; Activity (T47D): 106.81%; Activity (NCI-H23): 105.41%; Activity (SF-539): 95.42%; Activity (K562): 105.54% |
| O=C(O)c1ccc(-n2c(-c3ccco3)nc3ccccc3c2=O)cc1 | 108.58 | 84.67 | 104.77 | 111.42 | 95.38 | 98.82 | 98.39 | 94.52 | 102.28 | 101.43 | 115.08 | 104.87 | 106.15 | 103.97 | 107.05 | 105.38 | 104.99 | 91.05 | 106.85 | 86.25 | Activity (A498): 106.88%; Activity (SK-OV-3): 107.59%; Activity (SK-MEL-5): 94.96%; Activity (NCI-H322M): 97.61%; Activity (MCF7): 63.47%; Activity (HCT-116): 99.69%; Activity (OVCAR-5): 98.22%; Activity (786-0): 105.17%; Activity (Malme-3M): 102.96%; Activity (TK-10): 94.73%; Activity (MDA-MB-231): 83.73%; Activity (HCC 2998): 120.31%; Activity (IGROV-1): 91.67%; Activity (T47D): 83%; Activity (NCI-H23): 98.82%; Activity (SF-539): 104.2%; Activity (K562): 98.25% |
| COc1cc(/C=C/c2ccc(NC(=O)c3ccccc3NC(=O)c3ccccc3)cc2)ccc1O | 162 | 98.83 | 99.78 | 108 | 107 | 92 | 100 | 97.49 | 117 | 95.39 | 115 | 105 | 109 | 115 | 94.69 | 107 | 106 | 86.81 | 108 | 94.13 | Activity [1]: 100%; Activity (SK-OV-3): 96.53%; Activity (SK-MEL-5): 86.16%; Activity (NCI-H322M): 91.92%; Activity (MCF7): 96.33%; Activity (HCT-116): 92.7%; Activity (OVCAR-5): 116%; Activity (786-0): 95.86%; Activity (Malme-3M): 101%; Activity (TK-10): 97.64%; Activity (MDA-MB-231): 96.74%; Activity (HCC 2998): 99.7%; Activity (IGROV-1): 96.3%; Activity (T47D): 89.85%; Activity (NCI-H23): 105%; Activity (SF-539): 110%; Activity (K562): 96.88% |
| O=C(Nc1ccccc1C(=O)Nc1ccc(/C=C/C=C/c2ccccc2)cc1)c1ccccc1 | 58.93 | 84.87 | 91.49 | 111 | 94.36 | 84.87 | 87.7 | 92.43 | 112 | 81.99 | 107 | 104 | 107 | 121 | 93.96 | 88.79 | 93.79 | 77.32 | 98.17 | 75.75 | Activity [1]: 80.44%; Activity (SK-OV-3): 87.56%; Activity (SK-MEL-5): 77.57%; Activity (NCI-H322M): 81.13%; Activity (MCF7): 100%; Activity (HCT-116): 84.74%; Activity (OVCAR-5): 99.95%; Activity (786-0): 84.31%; Activity (Malme-3M): 78.99%; Activity (TK-10): 114%; Activity (MDA-MB-231): 87.48%; Activity (HCC 2998): 93.69%; Activity (IGROV-1): 78.34%; Activity (T47D): 86.44%; Activity (NCI-H23): 91.39%; Activity (SF-539): 102%; Activity (K562): 62.47% |
| COc1ccc(OC)c(/C=C/c2nc3ccccc3nc2SCc2nc3ccccc3[nH]2)c1 | 110 | 80.62 | 90.64 | 98.54 | 94.48 | 93.9 | 81.9 | 91.21 | 95.82 | 98.24 | 118 | 92.09 | 96.03 | 104 | 87.33 | 107 | 97.42 | 69.92 | 99.47 | 113 | Activity (A498): 95.89%; Activity [1]: 87.08%; Activity (SK-OV-3): 85.7%; Activity (SK-MEL-5): 75.46%; Activity (NCI-H322M): 94.87%; Activity (MCF7): 82.73%; Activity (HCT-116): 73.92%; Activity (OVCAR-5): 101%; Activity (786-0): 90.52%; Activity (Malme-3M): 108%; Activity (TK-10): 56.15%; Activity (MDA-MB-231): 96.56%; Activity (IGROV-1): 79.39%; Activity (T47D): 63.43%; Activity (NCI-H23): 92.16%; Activity (SF-539): 94.92%; Activity (K562): 90.78% |
